ChEMBL document CHEMBL1136290, “Concise synthesis and biological activities of 2alpha-alkyl- and 2alpha-(omega-hydroxyalkyl)-20-epi-1alpha,25-dihydroxyvitamin D3” (2003)

Legend:
HL-60 = experiment: In vitro induction of HL-60 cell differentiation.; type: functional, Homo sapiens; set-up: reference not given here
How it was run: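 HL-60 differentiation was scored by the NBT reduction method.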

[1] = target: T1, Vitamin D3 receptor (Bos taurus) (UniProt Q28037); experiment: Binding affinity at bovine thymus Vitamin D3 receptor relative to 1-alpha,25-Dihydroxyvitamin D3.
T1 sequence (whole entry): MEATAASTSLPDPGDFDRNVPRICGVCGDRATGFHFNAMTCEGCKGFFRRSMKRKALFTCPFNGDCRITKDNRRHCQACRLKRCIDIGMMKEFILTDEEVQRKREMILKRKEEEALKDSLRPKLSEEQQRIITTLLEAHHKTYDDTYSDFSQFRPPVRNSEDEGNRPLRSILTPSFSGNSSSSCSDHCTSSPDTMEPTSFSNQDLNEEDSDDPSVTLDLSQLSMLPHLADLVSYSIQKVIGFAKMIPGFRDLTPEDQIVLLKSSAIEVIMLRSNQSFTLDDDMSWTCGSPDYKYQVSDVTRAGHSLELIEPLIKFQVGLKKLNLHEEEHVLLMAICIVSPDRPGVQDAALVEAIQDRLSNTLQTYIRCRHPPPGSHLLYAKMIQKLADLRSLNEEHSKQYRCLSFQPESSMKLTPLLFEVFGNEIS

## C=C1/C(=C\C=C2/CCC[C@]3(C)[C@@H]([C@@H](C)CCCC(C)(C)O)CC[C@@H]23)C[C@@H](O)C[C@@H]1O
HL-60
  Potency: 3571
[1]
  relative binding affinity (RBA): 400

## C=C1/C(=C\C=C2/CCC[C@]3(C)[C@@H]([C@@H](C)CCCC(C)(C)O)CC[C@@H]23)C[C@@H](O)[C@H](CCO)[C@@H]1O
HL-60
  Potency: 4030
[1]
  relative binding affinity (RBA): 320

## C=C1/C(=C\C=C2/CCC[C@]3(C)[C@@H]([C@H](C)CCCC(C)(C)O)CC[C@@H]23)C[C@@H](O)[C@H](CO)[C@@H]1O
HL-60
  Potency: 10
[1]
  relative binding affinity (RBA): 20

## C=C1/C(=C\C=C2/CCC[C@]3(C)[C@@H]([C@@H](C)CCCC(C)(C)O)CC[C@@H]23)C[C@@H](O)[C@H](CC)[C@@H]1O
HL-60
  Potency: 4200
[1]
  relative binding affinity (RBA): 150

## C=C1/C(=C\C=C2/CCC[C@]3(C)[C@@H]([C@@H](C)CCCC(C)(C)O)CC[C@@H]23)C[C@@H](O)[C@H](CO)[C@@H]1O
HL-60
  Potency: 570
[1]
  relative binding affinity (RBA): 190

## C=C1/C(=C\C=C2/CCC[C@]3(C)[C@@H]([C@@H](C)CCCC(C)(C)O)CC[C@@H]23)C[C@@H](O)[C@H](CCCO)[C@@H]1O
HL-60
  Potency: 4900
[1]
  relative binding affinity (RBA): 370

## C=C1/C(=C\C=C2/CCC[C@]3(C)[C@@H]([C@@H](C)CCCC(C)(C)O)CC[C@@H]23)C[C@@H](O)[C@H](CCCCO)[C@@H]1O
HL-60
  Potency: 3910
[1]
  relative binding affinity (RBA): 183

## C=C1/C(=C\C=C2/CCC[C@]3(C)[C@@H]([C@@H](C)CCCC(C)(C)O)CC[C@@H]23)C[C@@H](O)[C@H](CCCC)[C@@H]1O
HL-60
  Potency: 2300
[1]
  relative binding affinity (RBA): 33

## C=C1/C(=C\C=C2/CCC[C@]3(C)[C@@H]([C@H](C)CCCC(C)(C)O)CC[C@@H]23)C[C@@H](O)[C@H](CCO)[C@@H]1O
HL-60
  Potency: 86
[1]
  relative binding affinity (RBA): 70

## C=C1/C(=C\C=C2/CCC[C@]3(C)[C@@H]([C@H](C)CCCC(C)(C)O)CC[C@@H]23)C[C@@H](O)C[C@@H]1O [CALCITRIOL]
HL-60
  Potency: 100
[1]
  relative binding affinity (RBA): 100

## C=C1/C(=C\C=C2/CCC[C@]3(C)[C@@H]([C@H](C)CCCC(C)(C)O)CC[C@@H]23)C[C@@H](O)[C@H](CCC)[C@@H]1O
HL-60
  Potency: 44
[1]
  relative binding affinity (RBA): 20

## C=C1/C(=C\C=C2/CCC[C@]3(C)[C@@H]([C@H](C)CCCC(C)(C)O)CC[C@@H]23)C[C@@H](O)[C@H](CCCCO)[C@@H]1O
HL-60
  Potency: 460
[1]
  relative binding affinity (RBA): 120

## C=C1/C(=C\C=C2/CCC[C@]3(C)[C@@H]([C@H](C)CCCC(C)(C)O)CC[C@@H]23)C[C@@H](O)[C@H](C)[C@@H]1O
HL-60
  Potency: 258
[1]
  relative binding affinity (RBA): 400

## C=C1/C(=C\C=C2/CCC[C@]3(C)[C@@H]([C@H](C)CCCC(C)(C)O)CC[C@@H]23)C[C@@H](O)[C@H](CCCO)[C@@H]1O
HL-60
  Potency: 240
[1]
  relative binding affinity (RBA): 300

## C=C1/C(=C\C=C2/CCC[C@]3(C)[C@@H]([C@@H](C)CCCC(C)(C)O)CC[C@@H]23)C[C@@H](O)[C@H](C)[C@@H]1O
HL-60
  Potency: 9688
[1]
  relative binding affinity (RBA): 1200

## C=C1/C(=C\C=C2/CCC[C@]3(C)[C@@H]([C@H](C)CCCC(C)(C)O)CC[C@@H]23)C[C@@H](O)[C@H](CC)[C@@H]1O
HL-60
  Potency: 106
[1]
  relative binding affinity (RBA): 40

## C=C1/C(=C\C=C2/CCC[C@]3(C)[C@@H]([C@H](C)CCCC(C)(C)O)CC[C@@H]23)C[C@@H](O)[C@H](CCCC)[C@@H]1O
HL-60
  Potency: 74
[1]
  relative binding affinity (RBA): 8

## C=C1/C(=C\C=C2/CCC[C@]3(C)[C@@H]([C@@H](C)CCCC(C)(C)O)CC[C@@H]23)C[C@@H](O)[C@H](CCC)[C@@H]1O
HL-60
  Potency: 1750
[1]
  relative binding affinity (RBA): 119
